Measured values reported in ChEMBL document CHEMBL1155196, “N-hydroxybenzimidazole inhibitors of the transcription factor LcrF in Yersinia: novel antivirulence agents” (J Med Chem, 2009).
Active and inactive are the calls of the source. The rule behind the calls is not given here.

Experiments:
[1] = Inhibition of 6His-tagged Yersinia sp. LcrF binding to biotinylated double-stranded DNA by cell free-based chemiluminescence assay
Outline: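 Biotinylated double-stranded DNA carrying LcrF sites (2 nM) captured on streptavidin plates and incubated with 6His-LcrF (20 nM) plus titrated inhibitor in Hepes/ammonium sulfate/KCl/EDTA buffer with 0.2% polysorbate 20 and 0.5% non-fat milk. After washing, anti-6His then HRP secondary antibody, chemiluminescence read-out. % inhibition against control wells, curve-fitted IC50; mostly mean of two independent experiments.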

J774.A1 [2] = assay: Cytotoxicity against mouse J774A1 cells assessed as LDH release at 50 ug/mL after 18 hrs by colorimetric assay; assay type: cell-based; settings: j774.a1, 18 h
J774.A1 [3] = assay: Inhibition of Yersinia pseudotuberculosis YP3 pIB1 LcrF-mediated cytotoxicity against mouse J774A1 cells assessed as LDH release at 50 ug/mL after 18 hrs by colorimetric assay; assay type: cell-based; settings: Yersinia pseudotuberculosis YPIII
Outline: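 J774A.1 macrophages plated at 2 × 10^4 per well the day before. Y. pseudotuberculosis YPIIIpIB1 grown in 2-YT with 20 mM MgCl2 and 20 mM sodium oxalate, 90 min at 26 °C then 90 min at 37 °C. Infection at MOI 5–10 in DMEM, 2 h at 37 °C, 5% CO2. Gentamicin 50 μg/mL added, then ~18 h. Compound at 50 μg/mL in both culture and wells; vehicle DMSO/0.4% ethanolamine. LDH release measured colorimetrically, expressed as % of wild-type vehicle cytotoxicity.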

[4] = target: T1, HTH-type transcriptional regulator ExsA (Pseudomonas aeruginosa (strain ATCC 15692 / PAO1 / 1C / PRS 101 / LMG12228), UniProt P26993); assay: Inhibition of Pseudomonas aeruginosa ExsA binding to DNA
T1 sequence (P26993 whole entry): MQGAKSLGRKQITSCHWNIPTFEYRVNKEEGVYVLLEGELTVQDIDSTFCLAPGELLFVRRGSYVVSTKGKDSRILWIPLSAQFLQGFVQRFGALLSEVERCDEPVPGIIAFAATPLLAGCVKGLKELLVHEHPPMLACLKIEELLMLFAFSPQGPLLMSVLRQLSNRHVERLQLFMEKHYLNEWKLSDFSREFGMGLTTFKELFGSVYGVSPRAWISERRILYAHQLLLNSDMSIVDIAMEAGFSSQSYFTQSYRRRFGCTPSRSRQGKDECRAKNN
Outline: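 ExsA-DNA binding run like the LcrF plate assay: immobilised biotinylated DNA, His-tagged regulator, titrated inhibitor, washing, anti-6His/HRP chemiluminescent detection, % inhibition against control wells, curve-fitted IC50.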

[5] = Inhibition of Salmonella sp. SlyA binding to DNA
Outline: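 Same format as the LcrF ELISA-type assay. Biotinylated double-stranded DNA carrying the binding sequence was captured on streptavidin-coated wells with His-tagged SlyA and titrated inhibitor. Buffer was 20 mM Hepes, 10 mM ammonium sulfate, 30 mM KCl, 1 mM EDTA, 0.2% polysorbate 20 and 0.5% non-fat milk. After washing, bound complex was detected with anti-6His then HRP secondary and chemiluminescence. IC50 came from dose-response fits against control wells.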

[6] = test system: Yersinia pseudotuberculosis; assay: Antimicrobial activity against Yersinia pseudotuberculosis after 18 to 24 hrs by CLSI microdilution test; assay type: functional
Staphylococcus aureus = assay: Antimicrobial activity against Staphylococcus aureus RN450 after 18 to 24 hrs by CLSI microdilution test; assay type: functional
Escherichia coli = assay: Antimicrobial activity against Escherichia coli ATCC 25922 after 18 to 24 hrs by CLSI microdilution test; assay type: functional

| SMILES | IC50 [1] | Activity (J774.A1 [2]) | other results |
| --- | --- | --- | --- |
| O=C(/C=C/c1ccc(F)cc1)Nc1ccc(-c2nc3ccccc3n2O)cc1 | > 100 µM | Non-toxic |  |
| CS(=O)(=O)c1ccc2nc(-c3ccc(NC(=O)/C=C/c4ccc(F)cc4)cc3)n(O)c2c1 | 87.4 µM | Non-toxic |  |
| O=C(/C=C/c1ccc(C(F)(F)F)cc1)Nc1ccc(-c2nc3ccc([N+](=O)[O-])cc3n2O)cc1 | 6.4 µM | Non-toxic |  |
| N#Cc1ccc2nc(-c3ccc(NC(=O)/C=C/c4ccc(F)cc4)cc3)n(O)c2c1 | 8.3 µM | Non-toxic |  |
| O=C(/C=C/c1ccc(F)c(F)c1)Nc1ccc(-c2nc3ccc([N+](=O)[O-])cc3n2O)cc1 | 14.5 µM | Non-toxic | Activity (J774.A1 [3]): Active |
| O=C(/C=C/c1ccc(F)cc1)Nc1ccc(-c2nc3ccc(-n4cccn4)cc3n2O)cc1 | 53.7 µM | Non-toxic |  |
| O=C(/C=C/c1ccc(F)cc1)Nc1ccc(-c2nc3cc(F)c([N+](=O)[O-])cc3n2O)cc1 | 26.6 µM | Non-toxic |  |
| O=C(/C=C/c1ccc(F)cc1)Nc1ccc(-c2nc3ccc(-n4ccnc4)cc3n2O)cc1 | 37.3 µM | Non-toxic |  |
| O=C(/C=C/c1ccc(F)cc1)NCc1ccc(-c2nc3ccc([N+](=O)[O-])cc3n2O)cc1 | 14 µM | Non-toxic |  |
| Cc1ccc(/C=C/C(=O)Nc2ccc(-c3nc4ccc([N+](=O)[O-])cc4n3O)cc2)cc1 | 0.8 µM | Non-toxic | Activity (J774.A1 [3]): inactive |
| O=C(CCc1ccc(F)cc1)Nc1ccc(-c2nc3ccc([N+](=O)[O-])cc3n2O)cc1 | > 53.5 µM | Non-toxic |  |
| O=C(/C=C/c1ccc(-c2c[nH]cn2)cc1)Nc1ccc(-c2nc3ccc([N+](=O)[O-])cc3n2O)cc1 | > 44.8 µM | Non-toxic |  |
| O=C(NCc1ccc(-c2nc3ccc([N+](=O)[O-])cc3n2O)cc1)c1ccc(F)cc1 | > 58.4 µM | Non-toxic |  |
| O=C(/C=C/c1ccc(F)cc1)Nc1ccc(-c2nc3ccc([N+](=O)[O-])cc3n2O)cn1 | 7.4 µM | Non-toxic |  |
| O=C(/C=C/c1ccc(F)cc1)Nc1ccc(-c2nc3ccc([N+](=O)[O-])cc3n2O)c(F)c1 | 6.5 µM | Non-toxic |  |
| O=C(/C=C/c1ccc(F)cc1)Nc1ccc(-c2nc3ccc(C(=O)O)cc3n2O)cc1 | 38.5 µM | Non-toxic |  |
| O=C(/C=C/c1ccc(F)cc1)Nc1ccc(-c2nc3ccc([N+](=O)[O-])cc3n2O)cc1 | 3.9 µM | Non-toxic | Activity (J774.A1 [3]): Active; IC50 [4]: 3.5 µM; IC50 [5]: > 53.8 µM; MIC [6]: > 64 µg/mL; MIC (Staphylococcus aureus): > 64 µg/mL; MIC (Escherichia coli): > 64 µg/mL |
| O=C(/C=C/c1ccc(F)cc1)Nc1ccc(-c2nc3ccc(F)cc3n2O)cc1 | > 100 µM | Non-toxic |  |
| O=C(/C=C/c1ccc(F)cc1)Nc1ccc(-c2nc3ccc(Cl)cc3n2O)cc1 | > 100 µM | Non-toxic |  |
| N#Cc1ccc(/C=C/C(=O)Nc2ccc(-c3nc4ccc([N+](=O)[O-])cc4n3O)cc2)cc1 | 16.4 µM | Non-toxic | Activity (J774.A1 [3]): Active |
| COc1ccc(/C=C/C(=O)Nc2ccc(-c3nc4ccc([N+](=O)[O-])cc4n3O)cc2)c(OC)c1 | 38.5 µM | Non-toxic |  |

| SMILES | IC50 [1] | Activity (J774.A1 [2]) | other results |
| --- | --- | --- | --- |
| Cc1cc(-c2nc3ccc([N+](=O)[O-])cc3n2O)ccc1NC(=O)/C=C/c1ccc(F)cc1 | 25.3 µM | Non-toxic |  |
| O=C(/C=C/c1ccc(O)cc1)Nc1ccc(-c2nc3ccc([N+](=O)[O-])cc3n2O)cc1 | > 57 µM | Non-toxic |  |
| O=C(/C=C/c1ccc(F)cc1)Nc1ccc(-c2nc3ccncc3n2O)cc1 | > 54.8 µM | Non-toxic |  |
| CCOc1cc2nc(-c3ccc(NC(=O)/C=C/c4ccc(F)cc4)cc3)n(O)c2cc1[N+](=O)[O-] | 17.1 µM | Non-toxic | Activity (J774.A1 [3]): Active |
| O=C(Cc1ccc(F)cc1)Nc1ccc(-c2nc3ccc([N+](=O)[O-])cc3n2O)cc1 | > 58.4 µM | Non-toxic |  |
| O=C(/C=C/c1ccccc1)Nc1ccc(-c2nc3ccc([N+](=O)[O-])cc3n2O)cc1 | 6.9 µM | Non-toxic |  |
| CN(C)c1cc2nc(-c3ccc(NC(=O)/C=C/c4ccc(F)cc4)cc3)n(O)c2cc1[N+](=O)[O-] | 66 µM | Non-toxic |  |
| O=C(Nc1ccc(-c2nc3ccc([N+](=O)[O-])cc3n2O)cc1)c1ccc(F)cc1 | 17.7 µM | Non-toxic |  |
| O=C(/C=C/c1ccc(F)cc1)Nc1ccc(-c2nc3ccc(C(F)(F)F)cc3n2O)cc1 | 59.7 µM | Non-toxic |  |
| CC(C)c1ccc(/C=C/C(=O)Nc2ccc(-c3nc4ccc([N+](=O)[O-])cc4n3O)cc2)cc1 | > 50.9 µM | Non-toxic |  |
| O=C(/C=C/c1ccc(F)cc1)Nc1ccc(-c2nc3ccc([N+](=O)[O-])cc3n2O)cc1F | 20.7 µM | Non-toxic |  |
| COc1ccc(/C=C/C(=O)Nc2ccc(-c3nc4ccc([N+](=O)[O-])cc4n3O)cc2)cc1 | 8 µM | Non-toxic | Activity (J774.A1 [3]): Active; IC50 [4]: 5.9 µM; IC50 [5]: > 55.2 µM; MIC [6]: > 64 µg/mL; MIC (Staphylococcus aureus): > 64 µg/mL; MIC (Escherichia coli): > 64 µg/mL |
| O=C(/C=C/c1ccc(-n2cnnc2)cc1)Nc1ccc(-c2nc3ccc([N+](=O)[O-])cc3n2O)cc1 | 35.7 µM | Non-toxic |  |
| COc1cc(NC(=O)/C=C/c2ccc(F)cc2)ccc1-c1nc2ccc([N+](=O)[O-])cc2n1O | 13.5 µM | Non-toxic |  |
| O=C(/C=C/c1ccc(F)cc1F)Nc1ccc(-c2nc3ccc([N+](=O)[O-])cc3n2O)cc1 | 5 µM | Non-toxic |  |
| CN(C)c1ccc(/C=C/C(=O)Nc2ccc(-c3nc4ccc([N+](=O)[O-])cc4n3O)cc2)cc1 | 16.9 µM | Non-toxic |  |
| Cc1cc2nc(-c3ccc(NC(=O)/C=C/c4ccc(F)cc4)cc3)n(O)c2cc1[N+](=O)[O-] | 7.6 µM | Non-toxic | Activity (J774.A1 [3]): Active; IC50 [4]: 6.7 µM; IC50 [5]: > 52 µM; MIC [6]: > 64 µg/mL; MIC (Staphylococcus aureus): > 64 µg/mL; MIC (Escherichia coli): > 64 µg/mL |
| CC(=O)c1ccc2nc(-c3ccc(NC(=O)/C=C/c4ccc(F)cc4)cc3)n(O)c2c1 | 39.4 µM | Non-toxic |  |
| O=C(/C=C/c1ccc(F)cc1)Nc1ccc(-c2nc3ccc([N+](=O)[O-])cc3n2O)nc1 | 10.8 µM | Non-toxic | Activity (J774.A1 [3]): inactive |
| COc1ccccc1/C=C/C(=O)Nc1ccc(-c2nc3ccc([N+](=O)[O-])cc3n2O)cc1 | 20.9 µM | Non-toxic |  |
